In ChEMBL document CHEMBL1147902, “Phosphonoxins: rational design and discovery of a potent nucleotide anti-Giardia agent” (Bioorg Med Chem Lett, 2007) one finds MIC, EC50 and level, % of control data, which are given here for 14 molecules.

One may read the MIC as the lowest concentration found to suppress growth. Read a high MIC as a need for much substance. What is called EC50 is the concentration needed to bring the measured effect to its halfway point. A high value points to a less potent agent.

Series [1] has as its system Giardia intestinalis. As to the kind of experiment: Antiprotozoal activity against Giardia lamblia WB6 trophozoites after 48 hrs. It is filed as functional. The note with it: Giardia duodenalis, WB6, 48 h. Put shortly:
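Trophozoites of strain WB-6 cultured anaerobically 48 h with 2-fold serial drug dilutions, triplicate wells; viability read by XTT reagent.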

The nature of series [2]: Toxicity in MDBK cells. Type of series: cell-based. The note with it: Bos taurus.
Series [3] relates to Giardia intestinalis. Nature of the series: Cyst formation in Giardia lamblia WB6 at 10 uM relative to control. The note with it: Giardia duodenalis.

Values after ≈ are worked out from the molar mass of the structure shown.

Consider `O=c1ccn(C[C@@H]2O[C@H](COP(=O)(O)CCCN3C[C@H](O)[C@@H](O)C3)[C@@H](O)[C@H]2O)c(=O)[nH]1`, for which, in the series with Giardia intestinalis [1], 20 µM (≈ 9.31 µg/mL) was the least that counted as inhibitory (MIC). The EC50 in series [2] was > 250 µM. The same molecule yielded a level, % of control at 10 µM with Giardia intestinalis [3] of 22.9%.
Consider `O=c1ccn(C[C@@H]2O[C@H](COP(=O)(O)COCCN3C[C@@H](O)[C@H](O)C3)[C@@H](O)[C@H]2O)c(=O)[nH]1`, for which the lowest concentration to inhibit growth against Giardia intestinalis [1] (MIC) was 20 µM (≈ 9.63 µg/mL). In addition, the EC50 in series [2] is > 250 µM. This molecule also registered a level, % of control at 10 µM in the series on Giardia intestinalis [3] of 17.2%.
For `O=c1ccn(C[C@@H]2O[C@H](COP(=O)(O)CCN(CCO)CCO)[C@@H](O)[C@H]2O)c(=O)[nH]1`, the MIC against Giardia intestinalis [1] is > 10 µM. Besides, the EC50 in series [2] is > 250 µM. In addition, in the series on Giardia intestinalis [3], the level, % of control at 10 µM worked out at 72.2%.
As for `O=c1ccn(C[C@@H]2O[C@H](COP(=O)(O)CN3C[C@@H](O)[C@H](O)C3)[C@@H](O)[C@H]2O)c(=O)[nH]1`, the MIC with Giardia intestinalis [1] was > 20 µM. For the same molecule, the EC50 in series [2] is > 250 µM.
For `CCOP(=O)(CCNCCOC(C)=O)OCC` the same measures were > 20 µM and > 250 µM.
On to `O=c1ccn(C[C@@H]2O[C@H](COP(=O)(O)CCNCCO)[C@@H](O)[C@H]2O)c(=O)[nH]1`, for which the MIC with Giardia intestinalis [1] is > 20 µM. For the same molecule, the EC50 in series [2] was > 250 µM.
Turning to `NCP(=O)(O)OC[C@H]1O[C@@H](n2ccc(=O)[nH]c2=O)[C@H](O)[C@@H]1O`, in the series with Giardia intestinalis [1], the MIC was > 20 µM. For the same molecule, the EC50 in series [2] is > 250 µM. The level, % of control at 10 µM with Giardia intestinalis [3] was 34.4%.
Turning to `CC(=O)OCCN(CCO)CCP(=O)(O)OC[C@H]1O[C@@H](Cn2ccc(=O)[nH]c2=O)[C@H](O)[C@@H]1O`, the MIC in the series on Giardia intestinalis [1] was > 10 µM. The EC50 in series [2] was > 250 µM. Further, the level, % of control at 10 µM with Giardia intestinalis [3] came to 35.6%.
Take `O=C1[C@@H](O)[C@H](O)C(=O)N1CCP(=O)(O)OC[C@H]1O[C@@H](Cn2ccc(=O)[nH]c2=O)[C@H](O)[C@@H]1O`: the MIC in the series on Giardia intestinalis [1] was > 20 µM. In addition, in series [2], the EC50 is > 250 µM. Also, the level, % of control at 10 µM with Giardia intestinalis [3] worked out at 28.7%.
For `O=c1ccn(C[C@@H]2O[C@H](COP(=O)(O)CCN3C[C@H](O)[C@@H](O)C3)[C@@H](O)[C@H]2O)c(=O)[nH]1` the same measures were 0.48 µM (≈ 0.217 µg/mL), > 250 µM and 5.73%.
Turning to `NCCP(=O)(O)OC[C@H]1O[C@@H](n2ccc(=O)[nH]c2=O)[C@H](O)[C@@H]1O`, the MIC against Giardia intestinalis [1] is > 10 µM. The EC50 in series [2] is > 250 µM. In the series on Giardia intestinalis [3], the level, % of control at 10 µM amounted to 14.9%.
For `CCOP(=O)(CCN(CCOC(C)=O)CCOC(C)=O)OCC`, the MIC with Giardia intestinalis [1] is > 20 µM. Also, in series [2], the EC50 was > 250 µM.
In the same order, the values of `O=c1ccn(C[C@@H]2O[C@H](COP(=O)(O)CCN3CCCC3)[C@@H](O)[C@H]2O)c(=O)[nH]1` are > 20 µM and > 250 µM.
Turning to `CC(=O)OCCN(CCOC(C)=O)CCP(=O)(O)OC[C@H]1O[C@@H](Cn2ccc(=O)[nH]c2=O)[C@H](O)[C@@H]1O`, the MIC against Giardia intestinalis [1] is > 10 µM. In addition, the EC50 in series [2] is > 250 µM. The level, % of control at 10 µM with Giardia intestinalis [3] was 27.4%.
